Experimental data as given in ChEMBL document CHEMBL1140064, “Anxiolytic-like effects of N,N-dialkyl-2-phenylindol-3-ylglyoxylamides by modulation of translocator protein promoting neurosteroid biosynthesis” (J Med Chem, 2008).

Assays:
[1] = molecular target: Translocator protein (Rattus norvegicus, UniProt P16257); assay: Displacement of [3H]PK11195 from translocator protein in rat kidney mitochondrial membrane; format: cell membranes
[2] = tested on: C6; assay: Induction of pregnenolone biosynthesis in rat C6 cells assessed as increase in pregnenolone level at 40 uM after 2 hrs by ELISA relative to control; format: functional
How it was run: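 Rat C6 glioma cells grown in DMEM with 10% FBS, 2 mM L-glutamine, penicillin/streptomycin, seeded ~10 000 cells/well. Exposed to compound at 40 µM for 2 h at 37 °C, with DMSO/ethanol ≤0.5% (v/v) kept constant. Pregnenolone secreted into the medium measured by competitive ELISA; mean ± SEM of at least three determinations.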

Translocator protein, sequence (P16257 whole entry, looked up): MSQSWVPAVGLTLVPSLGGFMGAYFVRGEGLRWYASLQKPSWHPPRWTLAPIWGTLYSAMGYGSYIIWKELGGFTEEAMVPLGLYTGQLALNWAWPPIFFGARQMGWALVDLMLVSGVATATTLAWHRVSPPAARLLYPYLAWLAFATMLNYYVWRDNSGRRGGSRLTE

Question: Which Ki [1] does the source give for `CCCCN(CCCC)C(=O)C(=O)c1c(-c2ccc(F)cc2)[nH]c2ccc(F)cc12` here?
Answer: 4.36 nM

Question: And the Activity [2]?
Answer: 91%

Question: `CCCN(CCC)C(=O)C(=O)c1c(-c2ccc(Cl)cc2)[nH]c2ccccc12` was tested. Which Activity [2] did it give?
Answer: 40%

Question: How did the Ki [1] turn out when `CCCCCCN(CCCCCC)C(=O)C(=O)c1c(-c2ccccc2)[nH]c2ccc(OC)cc12` was run?
Answer: 35.5 nM

Question: What about the Activity [2] of the same compound?
Answer: 87%

Question: With `CCCN(CCC)C(=O)C(=O)c1c(-c2ccccc2)[nH]c2c(C)cccc12` as the compound, how does the Ki [1] read?
Answer: 25 nM

Question: What about the Activity [2] of the same compound?
Answer: 129%

Question: With `CCCCCCN(CCCCCC)C(=O)C(=O)c1c(-c2ccc(C(F)(F)F)cc2)[nH]c2ccccc12` as the compound, how does the Ki [1] read?
Answer: 1 nM

Question: And the Activity [2]?
Answer: 85%

Question: Which results are given for `CCCN(CCC)C(=O)C(=O)c1c(-c2ccc(C(F)(F)F)cc2)[nH]c2ccccc12`?
Answer: Ki [1]: 1.69 nM; Activity [2]: 66%

Question: Which results are given for `CCCCCCN(CCCCCC)C(=O)C(=O)c1c(-c2ccccc2)[nH]c2ccc(F)cc12`?
Answer: Ki [1]: 0.37 nM; Activity [2]: 36%

Question: What does the source list for `CCCN(CCC)C(=O)C(=O)c1c(-c2ccc([N+](=O)[O-])cc2)[nH]c2ccccc12`?
Answer: Ki [1]: 0.95 nM; Activity [2]: 70%

Question: With `CCN(Cc1ccccc1)C(=O)C(=O)c1c(-c2ccc(C(F)(F)F)cc2)[nH]c2ccccc12` as the compound, how does the Ki [1] read?
Answer: 1 nM

Question: `CCCCN(CCCC)C(=O)C(=O)c1c(-c2ccc([N+](=O)[O-])cc2)[nH]c2ccccc12` was tested. Which Ki [1] did it give?
Answer: 0.27 nM

Question: What about the Activity [2] of the same compound?
Answer: 64%

Question: With `CCCCN(CC)C(=O)C(=O)c1c(-c2ccccc2)[nH]c2ccc(Cl)cc12` as the compound, how does the Ki [1] read?
Answer: 1.8 nM

Question: And the Activity [2]?
Answer: 72%

Question: Which Ki [1] does the source give for `CCN(Cc1ccccc1)C(=O)C(=O)c1c(-c2ccc(F)cc2)[nH]c2ccc(Cl)cc12` here?
Answer: 4.01 nM

Question: And the Activity [2]?
Answer: 0%

Question: With `CCN(C)C(=O)C(=O)c1c(-c2ccc(Cl)cc2)[nH]c2ccc(Cl)cc12` as the compound, how does the Ki [1] read?
Answer: 9.54 nM

Question: What about the Activity [2] of the same compound?
Answer: 0%

Question: With `CCCN(CCC)C(=O)C(=O)c1c(-c2ccccc2)[nH]c2c(Cl)cccc12` as the compound, how does the Ki [1] read?
Answer: 14 nM

Question: And the Activity [2]?
Answer: 0%

Question: For `CCCCCCN(CCCCCC)C(=O)C(=O)c1c(-c2ccccc2)[nH]c2ccc([N+](=O)[O-])cc12`, which Ki [1] is on record?
Answer: 30.3 nM

Question: What about the Activity [2] of the same compound?
Answer: 115%

Question: How did the Ki [1] turn out when `CCCCCN(C)C(=O)C(=O)c1c(-c2ccccc2)[nH]c2ccc(Cl)cc12` was run?
Answer: 3.6 nM

Question: And the Activity [2]?
Answer: 76%

Question: Which results are given for `CCCCCCN(CCCCCC)C(=O)C(=O)c1c(-c2ccccc2)[nH]c2c(Cl)cccc12`?
Answer: Ki [1]: 2.4 nM; Activity [2]: 0%

Question: Which results are given for `CCN(Cc1ccccc1)C(=O)C(=O)c1c(-c2ccc(F)cc2)[nH]c2ccccc12`?
Answer: Ki [1]: 1.68 nM; Activity [2]: 96%

Question: For `CCCN(CCC)C(=O)C(=O)c1c(-c2ccc(F)cc2)[nH]c2ccc(F)cc12`, which Ki [1] is on record?
Answer: 6.73 nM

Question: And the Activity [2]?
Answer: 17%

Question: With `CCCCN(C)C(=O)C(=O)c1c(-c2ccc(Cl)cc2)[nH]c2ccccc12` as the compound, how does the Ki [1] read?
Answer: 11 nM

Question: Which Ki [1] does the source give for `CCN(Cc1ccccc1)C(=O)C(=O)c1c(-c2ccccc2)[nH]c2ccc([N+](=O)[O-])cc12` here?
Answer: 18.3 nM

Question: What about the Activity [2] of the same compound?
Answer: 0%

Question: With `CCN(Cc1ccccc1)C(=O)C(=O)c1c(-c2ccc(F)cc2)[nH]c2ccc(F)cc12` as the compound, how does the Ki [1] read?
Answer: 1.67 nM

Question: Which Ki [1] does the source give for `CCCCN(CCCC)C(=O)C(=O)c1c(-c2ccccc2)[nH]c2ccc(F)cc12` here?
Answer: 4 nM

Question: What about the Activity [2] of the same compound?
Answer: 88%

Question: Which Ki [1] does the source give for `CCCN(CCC)C(=O)C(=O)c1c(-c2ccccc2)[nH]c2ccc(OC)cc12` here?
Answer: 328 nM

Question: And the Activity [2]?
Answer: 45%

Question: What does the source list for `CCCCCCN(CCCCCC)C(=O)C(=O)c1c(-c2ccc(F)cc2)[nH]c2ccc(F)cc12`?
Answer: Ki [1]: 0.95 nM; Activity [2]: 40%

Question: How did the Activity [2] turn out when `CCCCN(CCCC)C(=O)C(=O)c1c(-c2ccccc2)[nH]c2ccccc12` was run?
Answer: 23%

Question: `CCCCN(CCCC)C(=O)C(=O)c1c(-c2ccccc2)[nH]c2ccc([N+](=O)[O-])cc12` was tested. Which Ki [1] did it give?
Answer: 21.6 nM

Question: And the Activity [2]?
Answer: 102%

Question: Which Ki [1] does the source give for `CCN(Cc1ccccc1)C(=O)C(=O)c1c(-c2ccccc2)[nH]c2ccccc12` here?
Answer: 11 nM

Question: And the Activity [2]?
Answer: 20%

Question: For `CCN(Cc1ccccc1)C(=O)C(=O)c1c(-c2ccc(Cl)cc2)[nH]c2ccccc12`, which Ki [1] is on record?
Answer: 1.3 nM

Question: And the Activity [2]?
Answer: 136%

Question: How did the Ki [1] turn out when `CCCCN(C)C(=O)C(=O)c1c(-c2ccc(Cl)cc2)[nH]c2ccc(Cl)cc12` was run?
Answer: 0.15 nM

Question: And the Activity [2]?
Answer: 67%

Question: Which results are given for `CCN(Cc1ccccc1)C(=O)C(=O)c1c(-c2ccccc2)[nH]c2c(C)cccc12`?
Answer: Ki [1]: 2.3 nM; Activity [2]: 0%

Question: `CCC(C)N(C)C(=O)c1cc2ccccc2c(-c2ccccc2Cl)n1` (stereo not drawn) [PK-11195] was tested. Which Activity [2] did it give?
Answer: 48%
